Assay [1] is described as follows: Inhibition of class 1 HDAC in human HeLa nuclear extracts using Boc-Lys(Ac)-AMC as substrate preincubated for 5 mins followed by substrate addition measured after 30 mins by fluorescence assay.
The subject of a further assay is PC-3. The assay can be described thus: Cytotoxicity against human PC3 cells assessed as growth inhibition after 48 hrs by SRB assay. It counts as functional, cell-based. Particulars: PC-3, 48 h. Background: Sulforhodamine B stains cellular protein and so reports cell mass.
For a further assay, the system named is A549. The assay can be described thus: Cytotoxicity against human A549 cells assessed as growth inhibition after 48 hrs by SRB assay. It counts as functional, cell-based. Particulars: A549, 48 h.
For the next assay, the target named is Histone deacetylase 1 (Homo sapiens, UniProt Q13547). The assay can be described thus: Inhibition of C-terminal FLAG/His-tagged full length recombinant human HDAC1 expressed in baculovirus infected Sf9 insect cells using KI 177 as substrate preincubated for 5 mins followed by substrate addition measured after 30 mins by fluorescence assay.
Chain of Histone deacetylase 1 (Q13547 whole entry): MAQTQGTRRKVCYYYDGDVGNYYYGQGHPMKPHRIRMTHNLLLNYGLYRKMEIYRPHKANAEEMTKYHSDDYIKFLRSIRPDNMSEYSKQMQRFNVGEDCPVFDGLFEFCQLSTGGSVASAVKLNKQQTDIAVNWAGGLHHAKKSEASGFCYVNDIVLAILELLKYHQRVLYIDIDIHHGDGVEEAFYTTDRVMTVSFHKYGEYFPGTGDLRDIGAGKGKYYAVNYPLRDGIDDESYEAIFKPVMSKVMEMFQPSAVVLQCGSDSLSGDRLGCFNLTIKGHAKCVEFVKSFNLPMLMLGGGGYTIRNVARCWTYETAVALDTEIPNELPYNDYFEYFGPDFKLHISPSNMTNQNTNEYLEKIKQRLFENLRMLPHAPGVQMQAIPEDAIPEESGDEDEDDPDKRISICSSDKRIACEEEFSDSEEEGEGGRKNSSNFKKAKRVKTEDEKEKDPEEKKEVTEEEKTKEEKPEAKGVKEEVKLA
In assay [2] the target is T1, Histone deacetylase 2 (Homo sapiens, UniProt Q92769). The assay can be described thus: biochemical. In kind it is cell-based, Sf9.
T1 sequence (Q92769 whole entry): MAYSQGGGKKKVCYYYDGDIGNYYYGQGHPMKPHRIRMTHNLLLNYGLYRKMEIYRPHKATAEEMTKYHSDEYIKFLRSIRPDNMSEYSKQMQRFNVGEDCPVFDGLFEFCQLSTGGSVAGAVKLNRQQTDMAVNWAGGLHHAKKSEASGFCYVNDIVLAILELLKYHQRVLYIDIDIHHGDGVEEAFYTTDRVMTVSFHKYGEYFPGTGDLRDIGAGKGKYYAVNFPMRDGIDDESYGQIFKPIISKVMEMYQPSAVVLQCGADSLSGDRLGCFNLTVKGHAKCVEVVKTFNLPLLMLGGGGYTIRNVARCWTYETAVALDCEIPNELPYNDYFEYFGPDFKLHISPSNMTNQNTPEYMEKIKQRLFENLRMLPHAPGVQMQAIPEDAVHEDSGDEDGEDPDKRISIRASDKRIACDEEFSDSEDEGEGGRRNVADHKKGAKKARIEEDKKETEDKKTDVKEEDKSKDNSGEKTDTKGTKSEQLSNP
The target in assay [3] is Histone deacetylase 3/Nuclear receptor corepressor 2 (HDAC3/NCoR2) (Homo sapiens, UniProt O15379). The assay can be described thus: Inhibition of C-terminal His-tagged/N-terminal GST-tagged full length recombinant human HDAC3/NcoR2 expressed in baculovirus infected Sf9 insect cells using KI 177 as substrate preincubated for 5 mins followed by substrate addition measured after 30 mins by fluorescence assay.

Another assay addresses T2, Histone deacetylase 8 (Homo sapiens, UniProt Q9BY41).
T2 sequence (Q9BY41 whole entry): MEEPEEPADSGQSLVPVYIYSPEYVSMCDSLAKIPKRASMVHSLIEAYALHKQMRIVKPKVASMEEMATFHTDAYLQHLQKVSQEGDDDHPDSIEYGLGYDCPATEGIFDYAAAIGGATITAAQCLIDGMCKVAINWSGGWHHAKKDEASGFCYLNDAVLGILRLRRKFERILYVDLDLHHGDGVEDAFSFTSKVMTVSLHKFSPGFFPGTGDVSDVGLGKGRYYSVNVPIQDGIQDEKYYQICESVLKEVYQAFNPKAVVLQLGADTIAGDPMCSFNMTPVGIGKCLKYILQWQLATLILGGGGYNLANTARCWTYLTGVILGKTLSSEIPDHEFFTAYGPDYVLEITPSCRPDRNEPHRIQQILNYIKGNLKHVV
The assay can be described thus: Inhibition of C-terminal His-tagged recombinant human HDAC8 (1 to 377 residues) expressed in baculovirus infected Sf9 insect cells using Boc-Lys(TFA)-AMC as substrate preincubated for 5 mins followed by substrate addition measured after 30 mins by fluorescence assay.

A further assay has as its target Histone deacetylase 4 (Homo sapiens, UniProt P56524). The assay can be described thus: Inhibition of N-terminal GST/C-terminal His-tagged recombinant human HDAC4 (648 to 1057 residues) expressed in baculovirus infected Sf9 insect cells using Boc-Lys(TFA)-AMC as substrate preincubated for 5 mins followed by substrate addition measured after 30 mins by fluorescence assay.

A further assay concerns the target Histone deacetylase 5 (Homo sapiens, UniProt Q9UQL6). The assay can be described thus: Inhibition of full length recombinant human HDAC5 preincubated for 5 mins followed by substrate addition measured after 30 mins by fluorescence assay.
The target of a further assay is T3, Histone deacetylase 7 (Homo sapiens, UniProt Q8WUI4).
T3 sequence (Q8WUI4 whole entry): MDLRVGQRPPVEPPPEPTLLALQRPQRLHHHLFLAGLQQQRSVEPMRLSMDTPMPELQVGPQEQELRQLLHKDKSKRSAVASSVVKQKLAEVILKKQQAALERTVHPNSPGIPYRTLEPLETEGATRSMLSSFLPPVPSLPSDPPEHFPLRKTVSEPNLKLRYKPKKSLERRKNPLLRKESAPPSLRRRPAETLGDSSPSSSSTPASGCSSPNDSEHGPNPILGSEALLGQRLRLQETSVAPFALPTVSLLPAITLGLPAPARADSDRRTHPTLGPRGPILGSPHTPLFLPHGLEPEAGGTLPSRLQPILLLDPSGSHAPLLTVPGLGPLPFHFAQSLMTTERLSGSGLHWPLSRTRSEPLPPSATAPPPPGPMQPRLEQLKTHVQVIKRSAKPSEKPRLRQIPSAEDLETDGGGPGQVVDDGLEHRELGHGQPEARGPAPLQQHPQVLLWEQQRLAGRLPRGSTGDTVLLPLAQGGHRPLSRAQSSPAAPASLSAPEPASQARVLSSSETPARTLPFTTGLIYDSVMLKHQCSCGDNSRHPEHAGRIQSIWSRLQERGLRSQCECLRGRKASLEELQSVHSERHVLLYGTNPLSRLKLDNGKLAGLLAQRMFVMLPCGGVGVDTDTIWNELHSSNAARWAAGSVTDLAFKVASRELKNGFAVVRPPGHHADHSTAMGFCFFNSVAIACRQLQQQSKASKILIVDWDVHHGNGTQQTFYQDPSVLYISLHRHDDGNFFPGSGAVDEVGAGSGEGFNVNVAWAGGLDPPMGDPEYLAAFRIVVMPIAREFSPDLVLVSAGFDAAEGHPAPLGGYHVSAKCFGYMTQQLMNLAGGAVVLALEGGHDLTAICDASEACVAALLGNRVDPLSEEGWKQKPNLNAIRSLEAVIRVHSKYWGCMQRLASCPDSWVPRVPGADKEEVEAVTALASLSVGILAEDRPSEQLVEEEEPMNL
The assay can be described thus: Inhibition of N-terminal GST-tagged human HDAC7 expressed in baculovirus infected Sf9 insect cells preincubated for 5 mins followed by substrate addition measured after 30 mins by fluorescence assay.

In another assay the target is Histone deacetylase 9 (Homo sapiens, UniProt Q9UKV0). The assay can be described thus: Inhibition of C-terminal His-tagged recombinant human HDAC9 expressed in baculovirus infected Sf9 insect cells preincubated for 5 mins followed by substrate addition measured after 30 mins by fluorescence assay.
Chain of Histone deacetylase 9 (Q9UKV0 whole entry): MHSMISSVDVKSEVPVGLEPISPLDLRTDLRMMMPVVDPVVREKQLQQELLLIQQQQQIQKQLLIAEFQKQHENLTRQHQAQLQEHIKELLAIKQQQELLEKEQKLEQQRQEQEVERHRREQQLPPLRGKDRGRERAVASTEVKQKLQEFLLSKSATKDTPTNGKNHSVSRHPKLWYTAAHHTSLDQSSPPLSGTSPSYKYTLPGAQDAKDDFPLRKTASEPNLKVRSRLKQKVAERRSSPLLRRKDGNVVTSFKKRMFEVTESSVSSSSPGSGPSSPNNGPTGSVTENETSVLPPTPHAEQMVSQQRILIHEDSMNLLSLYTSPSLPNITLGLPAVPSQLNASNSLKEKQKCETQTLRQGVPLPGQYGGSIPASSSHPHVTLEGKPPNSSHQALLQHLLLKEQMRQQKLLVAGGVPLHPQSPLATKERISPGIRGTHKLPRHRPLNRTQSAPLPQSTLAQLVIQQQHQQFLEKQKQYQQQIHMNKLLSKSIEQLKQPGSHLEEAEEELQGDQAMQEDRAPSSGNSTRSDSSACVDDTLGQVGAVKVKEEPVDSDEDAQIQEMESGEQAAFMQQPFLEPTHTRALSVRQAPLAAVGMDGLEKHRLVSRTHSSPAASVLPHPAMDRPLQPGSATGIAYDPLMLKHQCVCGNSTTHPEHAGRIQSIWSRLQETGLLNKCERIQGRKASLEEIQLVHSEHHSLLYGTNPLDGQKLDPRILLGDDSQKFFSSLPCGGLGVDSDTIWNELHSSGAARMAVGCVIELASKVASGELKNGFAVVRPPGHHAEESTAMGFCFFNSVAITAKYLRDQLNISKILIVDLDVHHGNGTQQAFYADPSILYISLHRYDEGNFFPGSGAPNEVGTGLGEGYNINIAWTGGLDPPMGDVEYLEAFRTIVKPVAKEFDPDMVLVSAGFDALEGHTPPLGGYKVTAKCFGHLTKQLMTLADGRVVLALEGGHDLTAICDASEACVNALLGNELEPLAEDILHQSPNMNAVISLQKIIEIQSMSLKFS
In assay [4] the target is T4, Protein deacetylase HDAC6 (Homo sapiens, UniProt Q9UBN7).
T4 sequence (Q9UBN7 whole entry): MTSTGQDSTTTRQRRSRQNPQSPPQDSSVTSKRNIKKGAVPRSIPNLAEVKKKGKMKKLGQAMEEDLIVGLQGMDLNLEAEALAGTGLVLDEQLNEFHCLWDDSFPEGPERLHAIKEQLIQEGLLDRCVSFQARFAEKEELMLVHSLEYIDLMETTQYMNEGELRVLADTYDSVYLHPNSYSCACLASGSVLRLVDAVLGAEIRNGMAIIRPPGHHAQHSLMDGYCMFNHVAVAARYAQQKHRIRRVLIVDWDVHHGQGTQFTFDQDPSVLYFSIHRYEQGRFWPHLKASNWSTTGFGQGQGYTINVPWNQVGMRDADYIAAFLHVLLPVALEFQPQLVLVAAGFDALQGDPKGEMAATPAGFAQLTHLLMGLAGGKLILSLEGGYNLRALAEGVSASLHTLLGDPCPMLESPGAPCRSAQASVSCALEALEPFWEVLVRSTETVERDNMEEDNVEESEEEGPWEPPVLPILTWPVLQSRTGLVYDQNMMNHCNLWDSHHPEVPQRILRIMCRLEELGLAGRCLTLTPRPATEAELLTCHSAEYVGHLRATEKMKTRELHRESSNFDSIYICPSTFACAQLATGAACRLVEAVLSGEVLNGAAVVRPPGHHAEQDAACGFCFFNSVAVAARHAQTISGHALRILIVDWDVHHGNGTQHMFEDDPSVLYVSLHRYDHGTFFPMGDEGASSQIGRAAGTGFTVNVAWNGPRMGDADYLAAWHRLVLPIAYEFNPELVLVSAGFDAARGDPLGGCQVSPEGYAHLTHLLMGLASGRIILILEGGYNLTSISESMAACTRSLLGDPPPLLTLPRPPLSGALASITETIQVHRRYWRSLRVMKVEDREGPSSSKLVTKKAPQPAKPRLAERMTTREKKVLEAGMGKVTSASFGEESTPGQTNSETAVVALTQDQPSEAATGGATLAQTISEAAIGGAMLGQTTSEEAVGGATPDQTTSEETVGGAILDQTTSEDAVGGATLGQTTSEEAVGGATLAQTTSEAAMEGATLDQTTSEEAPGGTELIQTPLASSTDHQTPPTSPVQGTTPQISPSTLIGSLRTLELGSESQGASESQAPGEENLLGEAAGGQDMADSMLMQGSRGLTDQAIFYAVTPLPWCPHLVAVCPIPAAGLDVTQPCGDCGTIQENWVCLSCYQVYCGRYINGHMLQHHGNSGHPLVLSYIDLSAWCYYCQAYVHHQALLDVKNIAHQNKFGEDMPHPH
The assay can be described thus: Inhibition of N-terminal GST-tagged human HDAC6 using Boc-Lys(Ac)-AMC as substrate preincubated for 5 mins followed by substrate addition measured after 30 mins by fluorescence assay.

Assay [5] addresses T1, Histone deacetylase 2. The assay can be described thus: Potency index, ratio of SAHA IC50 to test compound IC50 for full length recombinant human HDAC2 expressed in baculovirus infected Sf9 insect cells. The essentials:
(§1)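 Fluorogenic deacetylase assay in 15 mM Tris-HCl pH 8.1, 0.25 mM EDTA, 250 mM NaCl, 10% glycerol. Enzyme and compound preincubated 5 min at 30 °C. Substrates: Boc-Lys(Ac)-AMC for HeLa extract, Boc-Lys(TFA)-AMC for HDAC8, KI 177 for HDAC1/2. Reaction ran 30 min at 30 °C, then trypsin with SAHA developed it 20 min; read at ex 355/em 460 nm. 0.1% DMSO set as 100% and 2 µM SAHA as 0%; run in triplicate; IC50 ratios relative to SAHA.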

The next assay is filed under the species Homo sapiens. The assay can be described thus: Potency index, ratio of SAHA IC50 to test compound IC50 for class 1 HDAC in human HeLa nuclear extracts. The procedure, abridged: as §1

Chain of Histone deacetylase 5 (Q9UQL6 whole entry): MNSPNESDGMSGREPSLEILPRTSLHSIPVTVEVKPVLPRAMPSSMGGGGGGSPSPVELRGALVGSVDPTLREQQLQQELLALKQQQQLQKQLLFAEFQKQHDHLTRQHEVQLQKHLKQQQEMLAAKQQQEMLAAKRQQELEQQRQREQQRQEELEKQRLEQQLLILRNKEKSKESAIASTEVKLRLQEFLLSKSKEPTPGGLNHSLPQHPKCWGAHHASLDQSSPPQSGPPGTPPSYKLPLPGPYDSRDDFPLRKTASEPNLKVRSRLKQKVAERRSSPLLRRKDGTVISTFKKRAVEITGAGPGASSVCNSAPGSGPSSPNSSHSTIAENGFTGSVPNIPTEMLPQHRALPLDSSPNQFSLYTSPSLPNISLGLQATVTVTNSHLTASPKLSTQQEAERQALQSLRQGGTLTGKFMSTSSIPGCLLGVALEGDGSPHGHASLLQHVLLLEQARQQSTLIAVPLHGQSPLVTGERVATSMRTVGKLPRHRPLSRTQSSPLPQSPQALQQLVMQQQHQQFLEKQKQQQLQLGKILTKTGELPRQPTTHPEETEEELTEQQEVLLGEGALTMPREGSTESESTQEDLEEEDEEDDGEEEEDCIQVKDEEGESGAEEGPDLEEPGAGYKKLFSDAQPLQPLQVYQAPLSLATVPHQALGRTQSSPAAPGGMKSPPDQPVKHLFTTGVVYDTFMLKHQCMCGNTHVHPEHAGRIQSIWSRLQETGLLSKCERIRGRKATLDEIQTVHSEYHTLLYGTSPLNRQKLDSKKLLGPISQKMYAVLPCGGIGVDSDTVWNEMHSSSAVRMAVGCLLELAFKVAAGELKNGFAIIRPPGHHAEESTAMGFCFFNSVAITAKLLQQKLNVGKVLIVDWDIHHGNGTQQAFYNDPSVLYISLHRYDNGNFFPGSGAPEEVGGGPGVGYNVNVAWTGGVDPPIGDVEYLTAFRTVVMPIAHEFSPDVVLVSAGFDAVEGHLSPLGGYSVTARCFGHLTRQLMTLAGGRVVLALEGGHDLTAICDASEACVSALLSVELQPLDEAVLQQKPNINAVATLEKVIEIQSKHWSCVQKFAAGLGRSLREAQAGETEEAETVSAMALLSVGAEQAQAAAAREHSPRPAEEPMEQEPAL
Chain of Histone deacetylase 4 (P56524 whole entry, the tested form may be a part): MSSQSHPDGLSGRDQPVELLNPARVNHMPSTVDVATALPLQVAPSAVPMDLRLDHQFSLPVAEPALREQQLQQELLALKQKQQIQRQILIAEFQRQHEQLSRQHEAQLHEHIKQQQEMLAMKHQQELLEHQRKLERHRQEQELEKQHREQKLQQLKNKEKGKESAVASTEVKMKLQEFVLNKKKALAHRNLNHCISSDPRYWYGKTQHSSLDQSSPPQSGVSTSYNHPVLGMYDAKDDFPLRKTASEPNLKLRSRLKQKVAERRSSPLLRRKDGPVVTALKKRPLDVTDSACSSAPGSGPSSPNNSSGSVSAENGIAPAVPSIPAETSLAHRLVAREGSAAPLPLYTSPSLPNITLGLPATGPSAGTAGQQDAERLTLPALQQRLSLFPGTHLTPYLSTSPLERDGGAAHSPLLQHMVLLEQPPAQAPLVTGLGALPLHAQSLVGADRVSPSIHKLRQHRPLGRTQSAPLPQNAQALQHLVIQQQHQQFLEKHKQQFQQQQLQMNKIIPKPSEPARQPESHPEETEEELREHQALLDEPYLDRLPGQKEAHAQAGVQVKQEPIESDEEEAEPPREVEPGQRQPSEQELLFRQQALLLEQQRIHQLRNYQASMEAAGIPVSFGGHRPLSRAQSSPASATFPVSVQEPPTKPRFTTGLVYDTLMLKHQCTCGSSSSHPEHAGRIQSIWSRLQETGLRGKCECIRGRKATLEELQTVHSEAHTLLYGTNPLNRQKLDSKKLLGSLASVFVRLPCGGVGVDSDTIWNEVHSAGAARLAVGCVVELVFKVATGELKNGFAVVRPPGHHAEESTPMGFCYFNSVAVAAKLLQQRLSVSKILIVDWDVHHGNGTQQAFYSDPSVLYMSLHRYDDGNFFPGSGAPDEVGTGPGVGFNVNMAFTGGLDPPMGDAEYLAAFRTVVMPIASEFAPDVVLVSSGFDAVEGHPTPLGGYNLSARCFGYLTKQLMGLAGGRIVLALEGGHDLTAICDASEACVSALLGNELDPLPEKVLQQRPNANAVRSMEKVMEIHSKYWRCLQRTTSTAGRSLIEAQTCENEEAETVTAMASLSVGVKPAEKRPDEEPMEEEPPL

With `COc1cccc2ccn(CCOc3cccc(NC(=O)CCCCCCC(=O)NO)c3)c12`, the IC50 in assay [1] was found to be 13.5 nM; in the assay on PC-3 it was 1400 nM; with A549 it was 1900 nM.
As for `COc1cc2ccn(CCCOc3ccccc3NC(=O)CCCCCCC(=O)NO)c2c(OC)c1OC`, the IC50 in assay [1] was 111 nM; in the assay on PC-3, 3900 nM; with A549, 5000 nM.
Regarding `COc1cc2ccn(CCOc3cccc(NC(=O)CCCCCCC(=O)NO)c3)c2c(OC)c1OC`, the IC50 in assay [1] was found to be 11.5 nM; with PC-3, 1300 nM; with A549, 2400 nM; at Histone deacetylase 1, 11.1 nM; against Histone deacetylase 2 [2], 111 nM; in [3], 72.5 nM. The half-inhibitory concentration (IC50) on Histone deacetylase 8 is 421 nM; at Histone deacetylase 4, > 10000 nM; on Histone deacetylase 5 it was > 10000 nM; on Histone deacetylase 7, > 10000 nM; on Histone deacetylase 9, > 10000 nM; in [4], 9.6 nM. Also, the Ratio IC50 at Histone deacetylase 2 [5] is 2; in the assay listed under Homo sapiens it was 2 to 5.
Take `COc1ccc2c(ccn2CCOc2cccc(NC(=O)CCCCC(=O)NO)c2)c1`: 186 nM corresponded to half-maximal inhibition in [1] (IC50).
`COc1ccc2c(ccn2CCOc2cccc(NC(=O)CCCCCCCC(=O)NO)c2)c1`: in assay [1], the IC50 was 40 nM.
As to `O=C(CCCCCCC(=O)Nc1cccc(OCCn2ccc3cc(Br)ccc32)c1)NO`, it took 41.3 nM to reach half-maximal inhibition in assay [1] (IC50).
For the molecule `COc1cc2ccn(CCOc3ccccc3NC(=O)CCCCCCC(=O)NO)c2c(OC)c1OC`, the IC50 in assay [1] stood at 110 nM; with PC-3, 5600 nM; with A549 it was 5900 nM.
On to `COc1cc2ccn(CCOc3ccc(NC(=O)CCCCCCC(=O)NO)cc3)c2c(OC)c1OC`, for which the IC50 worked out at 57.2 nM in [1], 4400 nM in the assay with PC-3 and 4900 nM in the assay with A549.
As to `O=C(CCCCCCC(=O)Nc1cccc(OCCn2ccc3ccccc32)c1)NO`, in assay [1], inhibition was half-maximal at 23.1 nM (IC50).
Take `COc1cc2ccn(CCCCOc3cccc(NC(=O)CCCCCCC(=O)NO)c3)c2c(OC)c1OC`: the IC50 in assay [1] was found to be 17.8 nM; in the assay on PC-3, 2100 nM; in the assay on A549 it was 2400 nM; at Histone deacetylase 1, 29.3 nM; against Histone deacetylase 2 [2], 1000 nM; in assay [3], 108 nM. Besides, the IC50 is 752 nM at Histone deacetylase 8; > 10000 nM on Histone deacetylase 4; > 10000 nM on Histone deacetylase 5; > 10000 nM against Histone deacetylase 7; > 10000 nM on Histone deacetylase 9; 8.5 nM in assay [4]. In addition, the Ratio IC50 in the assay listed under Homo sapiens lay within 2 to 5.
On to `COc1cc2ccn(CCCCOc3ccc(NC(=O)CCCCCCC(=O)NO)cc3)c2c(OC)c1OC`, for which the IC50 in [1] amounted to 46.4 nM; in the assay on PC-3, 7700 nM; in the assay with A549 it was 9700 nM.
For the molecule `COc1ccc2c(ccn2CCOc2cccc(NC(=O)CCCCCCCCC(=O)NO)c2)c1`, the IC50 in assay [1] is 298 nM.
Take `COc1ccc2ccn(CCOc3cccc(NC(=O)CCCCCCC(=O)NO)c3)c2c1`: the figures for the IC50 (in [1]; in the assay with PC-3; with A549) were 14.9 nM, 1800 nM and 4200 nM, respectively.
As for `COc1cc2ccn(CCCOc3cccc(NC(=O)CCCCCCC(=O)NO)c3)c2c(OC)c1OC`, the IC50 in assay [1] worked out at 22.5 nM; with PC-3, 2700 nM; with A549, 2700 nM. Moreover, the Ratio IC50 in the assay listed under Homo sapiens is 2 to 5.
On to `COc1cc2ccn(CCCOc3ccc(NC(=O)CCCCCCC(=O)NO)cc3)c2c(OC)c1OC`, for which the 50% inhibitory concentration (IC50) in assay [1] turned out to be 139 nM; in the assay on PC-3, 6900 nM; in the assay on A549 it was 5900 nM.
`COc1cc2ccn(CCCCOc3ccccc3NC(=O)CCCCCCC(=O)NO)c2c(OC)c1OC`: the IC50 turned out to be 111 nM in assay [1], 2400 nM in the assay with PC-3 and 4800 nM in the assay on A549.

Broadly, the IC50 is the midpoint of a concentration-inhibition curve.

Values taken from ChEMBL document CHEMBL4138235, “Discovery of aliphatic-chain hydroxamates containing indole derivatives with potent class I histone deacetylase inhibitory activities” (Eur J Med Chem, 2018).
